{"data": "Assay results gathered from unrelated publications", "cell line": "HeLa", "read-out": "cell growth or viability"}
{"Compound": "N.N.[Cl][Pt][Cl]", "assay": "MTT", "conditions": "24 h", "IC50": "2330 nM"}
{"Compound": "C[C@]12C=CC(=O)C[C@@H]1CC[C@@H]1[C@@H]2C(=O)C[C@@]2(C)[C@H]1CC[C@]2(C)O", "assay": "MTT", "conditions": "24 h", "IC50": "19200 nM"}
{"Compound": "CC[C@@]1(OC(=O)[C@@H](N)Cc2ccccc2)C(=O)OCc2c1cc1n(c2=O)Cc2cc3cc4c(cc3nc2-1)OCO4", "assay": "MTT", "IC50": "64 nM"}
{"Compound": "N#Cc1ccc(NC(=S)NN=Cc2ccccc2)cc1", "conditions": "72 h", "IC50": "67 µg/mL"}
{"Compound": "Nc1cc(Br)c(Br)cc1N", "conditions": "72 h", "IC50": "20000 nM"}
{"Compound": "CC[C@@]1(OC(=O)[C@@H](N)CCCCN)C(=O)OCc2c1cc1n(c2=O)Cc2cc3cc4c(cc3nc2-1)OCO4", "assay": "MTT", "IC50": "24 nM"}
{"Compound": "Nc1cc(Cl)c(Cl)cc1N", "conditions": "72 h", "IC50": "50000 nM"}
{"Compound": "CC(C)[C@]12O[C@H]1[C@@H]1O[C@]13[C@]1(O[C@H]1C[C@H]1C4=C(CC[C@@]13C)C(=O)OC4)[C@@H]2O", "assay": "thymidine uptake", "conditions": "3 h", "IC50": "41 nM"}
{"Compound": "COc1c2c(cc3c1OCO3)[C@]13C=C[C@H](OC)C[C@@H]1[N@](C2)C[C@H]3OC(=O)c1ccco1", "assay": "WST-1", "conditions": "48 h", "IC50": "> 10000 nM"}
{"Compound": "CSc1ccc(NC(=S)NN)cc1", "conditions": "72 h", "IC50": "18 µg/mL"}
{"Compound": "COc1cc(C(=O)c2cc3c(-c4ccccc4)c(O)ccc3o2)cc(OC)c1OC", "IC50": "31000 nM"}
{"Compound": "CC[C@@]1(OC(=O)C(C)c2cccc(C(=O)c3ccccc3)c2)C(=O)OCc2c1cc1n(c2=O)Cc2cc3cc4c(cc3nc2-1)OCO4 (stereo partly shown)", "assay": "MTT", "IC50": "270 nM"}
{"Compound": "O=C(Cc1ccc2ccccc2c1)N[C@@H](Cc1ccccc1)C(=O)N[C@@H](Cc1ccccc1)C(=O)N[C@@H](Cc1ccc(OP(=O)(O)O)cc1)C(=O)O", "assay": "MTT", "conditions": "48 h", "IC50": "> 500000 nM"}
{"Compound": "CC[C@@]1(OC(=O)Cc2c(C)n(C(=O)c3ccc(Cl)cc3)c3ccc(OC)cc23)C(=O)OCc2c1cc1n(c2=O)Cc2cc3cc4c(cc3nc2-1)OCO4", "assay": "MTT", "IC50": "306 nM"}
{"Compound": "[Cl-].[Cl-].[Co+2]", "assay": "MTT", "conditions": "48 h", "IC50": "> 150000 nM"}
{"Compound": "CC[C@@]1(OC(=O)[C@@H](N)C(C)C)C(=O)OCc2c1cc1n(c2=O)Cc2cc3cc4c(cc3nc2-1)OCO4", "assay": "MTT", "IC50": "114 nM"}
{"Compound": "N#Cc1ccc(NC(=S)NN=Cc2ccc(F)cc2)cc1", "conditions": "72 h", "IC50": "68 µg/mL"}
{"Compound": "CC[C@H](C)[C@H](N)C(=O)O[C@]1(CC)C(=O)OCc2c1cc1n(c2=O)Cc2cc3cc4c(cc3nc2-1)OCO4", "assay": "MTT", "IC50": "124 nM"}
{"Compound": "N#Cc1ccc(NC(=S)NN=Cc2ccc([N+](=O)[O-])cc2)cc1", "conditions": "72 h", "IC50": "142 µg/mL"}
